Data as given in ChEMBL document CHEMBL1147606, “Synthesis and cytotoxicity of hydrophobic esters of podophyllotoxins” (Bioorg Med Chem Lett, 2004).

Legend:
Assay type in all cases: functional, cell-based
A549 = test: In vitro cytotoxicity against the A-549 (human lung carcinoma) neoplastic cell line
HT-29 = test: In vitro cytotoxicity against the HT-29 (human colon carcinoma) neoplastic cell line
Summary of the method: (§1)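 In vitro assay adapted from Bergeron's method. P-388 was grown as a suspension culture of a mouse lymphoid neoplasm. A-549, HT-29 and MEL-28 were grown as monolayer cultures. Dose–response curves were constructed, and IC50 values (nM) were calculated from them.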

P388 = test: In vitro cytotoxicity against the P-388 (from DBA/2 mouse) neoplastic cell line; summary of the method: as §1
SK-MEL-28 = test: In vitro cytotoxicity against MEL-28 (human malign melanoma) neoplastic cell line; summary of the method: as §1

What does the source list for `C=CC(=O)O[C@H]1c2cc3c(cc2[C@@H](c2cc(OC)c(OC)c(OC)c2)[C@@H]2C(=O)OC[C@@H]21)OCO3`?
IC50 (A549; Homo sapiens, A549): 0.053 µM; IC50 (HT-29; Homo sapiens, HT-29): 0.055 µM; IC50 (P388; Mus musculus, P388): 0.055 µM; IC50 (SK-MEL-28; Homo sapiens, SK-MEL-28): 0.053 µM

What does the source list for `COc1cc([C@@H]2c3cc4c(cc3[C@H](OC(=O)C3CC5C=CC3C5)[C@H]3COC(=O)[C@H]23)OCO4)cc(OC)c1OC` (some centres undefined)?
IC50 (A549; a549): 0.468 µM; IC50 (HT-29; ht-29): 0.468 µM; IC50 (P388; p388): 0.468 µM; IC50 (SK-MEL-28; sk-mel-28): 0.468 µM

For `COc1cc([C@@H]2c3cc4c(cc3[C@H](O)[C@H]3COC(=O)[C@@H]23)OCO4)cc(OC)c1OC` [AXL-1717], which IC50 (A549; Homo sapiens, A549) is on record?
Its IC50 is 0.06 µM.

What about the IC50 (HT-29; Homo sapiens, HT-29) of the same molecule?
Its IC50 is 0.06 µM.

And the IC50 (P388; Mus musculus, P388)?
The IC50 was 0.06 µM.

How did the IC50 (A549; Homo sapiens, A549) turn out when `COc1cc([C@@H]2c3cc4c(cc3[C@@H](O)[C@H]3COC(=O)[C@@H]23)OCO4)cc(OC)c1OC` was run?
Its IC50 is 0.012 µM.

And the IC50 (HT-29; Homo sapiens, HT-29)?
The IC50 was 0.024 µM.

And the IC50 (P388; Mus musculus, P388)?
Its IC50 is 0.012 µM.

For `COc1cc([C@@H]2c3cc4c(cc3[C@@H](OC(=O)c3ccccc3)[C@H]3COC(=O)[C@H]23)OCO4)cc(OC)c1OC`, which IC50 (A549; Homo sapiens, A549) is on record?
Its IC50 is 0.048 µM.

And the IC50 (HT-29; Homo sapiens, HT-29)?
The IC50 was 0.048 µM.

What about the IC50 (P388; Mus musculus, P388) of the same molecule?
The IC50 was 0.024 µM.

And the IC50 (SK-MEL-28; Homo sapiens, SK-MEL-28)?
The IC50 was 0.048 µM.

With `COc1cc([C@@H]2c3cc4c(cc3C(OC(=O)C3CC5C=CC3C5)[C@H]3COC(=O)C23)OCO4)cc(OC)c1OC` (single isomer, unassigned) as the molecule, how does the IC50 (A549; a549) read?
The IC50 was 0.004 µM.

And the IC50 (HT-29; ht-29)?
The IC50 was 0.004 µM.

And the IC50 (P388; p388)?
Its IC50 is 0.005 µM.

And the IC50 (SK-MEL-28; sk-mel-28)?
Its IC50 is 0.004 µM.

Which results are given for `COc1cc([C@@H]2c3cc4c(cc3[C@@H](O)[C@H]3COC(=O)[C@H]23)OCO4)cc(OC)c1OC` [EPIPODOPHYLLOTOXIN]?
IC50 (A549; Homo sapiens, A549): 6 µM; IC50 (HT-29; Homo sapiens, HT-29): 6 µM; IC50 (P388; Mus musculus, P388): 6 µM

`CCCCCCC(=O)O[C@@H]1c2cc3c(cc2[C@@H](c2cc(OC)c(OC)c(OC)c2)[C@H]2C(=O)OC[C@@H]21)OCO3` was tested. Which IC50 (A549; Homo sapiens, A549) did it give?
The IC50 was 0.19 µM.

And the IC50 (HT-29; Homo sapiens, HT-29)?
Its IC50 is 0.19 µM.

What about the IC50 (P388; Mus musculus, P388) of the same molecule?
The IC50 was 0.19 µM.

What about the IC50 (SK-MEL-28; Homo sapiens, SK-MEL-28) of the same molecule?
The IC50 was 0.19 µM.

With `COc1cc([C@@H]2c3cc4c(cc3[C@@H](OC(=O)C3CC5C=CC3C5)[C@H]3COC(=O)[C@H]23)OCO4)cc(OC)c1OC` (some centres undefined) as the molecule, how does the IC50 (A549; Homo sapiens, A549) read?
Its IC50 is 1.12 µM.

And the IC50 (HT-29; Homo sapiens, HT-29)?
Its IC50 is 1.12 µM.

What about the IC50 (P388; Mus musculus, P388) of the same molecule?
Its IC50 is 1.12 µM.

What about the IC50 (SK-MEL-28; Homo sapiens, SK-MEL-28) of the same molecule?
The IC50 was 1.12 µM.

With `COc1cc([C@@H]2c3cc4c(cc3[C@H](OC(=O)/C=C/c3ccccc3)[C@H]3COC(=O)[C@H]23)OCO4)cc(OC)c1OC` as the molecule, how does the IC50 (A549; Homo sapiens, A549) read?
Its IC50 is 9.18 µM.

And the IC50 (HT-29; Homo sapiens, HT-29)?
Its IC50 is 9.18 µM.

And the IC50 (P388; Mus musculus, P388)?
The IC50 was 4.59 µM.

What about the IC50 (SK-MEL-28; Homo sapiens, SK-MEL-28) of the same molecule?
Its IC50 is 9.18 µM.

`COc1cc([C@@H]2c3cc4c(cc3[C@H](OC(=O)Cc3ccccc3)[C@H]3COC(=O)[C@H]23)OCO4)cc(OC)c1OC` was tested. Which IC50 (A549; Homo sapiens, A549) did it give?
Its IC50 is 0.188 µM.

And the IC50 (HT-29; Homo sapiens, HT-29)?
Its IC50 is 0.188 µM.

And the IC50 (P388; Mus musculus, P388)?
Its IC50 is 0.188 µM.

What about the IC50 (SK-MEL-28; Homo sapiens, SK-MEL-28) of the same molecule?
The IC50 was 0.188 µM.

Which IC50 (A549; Homo sapiens, A549) does the source give for `C=CC(=O)O[C@@H]1c2cc3c(cc2[C@@H](c2cc(OC)c(OC)c(OC)c2)[C@@H]2C(=O)OC[C@@H]21)OCO3` here?
The IC50 was 0.021 µM.

And the IC50 (HT-29; Homo sapiens, HT-29)?
Its IC50 is 0.021 µM.

And the IC50 (P388; Mus musculus, P388)?
Its IC50 is 0.021 µM.

What about the IC50 (SK-MEL-28; Homo sapiens, SK-MEL-28) of the same molecule?
The IC50 was 0.021 µM.

Which IC50 (A549; Homo sapiens, A549) does the source give for `C=CC(=O)O[C@@H]1c2cc3c(cc2[C@@H](c2cc(OC)c(OC)c(OC)c2)[C@H]2C(=O)OC[C@@H]21)OCO3` here?
The IC50 was 0.213 µM.

And the IC50 (HT-29; Homo sapiens, HT-29)?
Its IC50 is 0.213 µM.

What about the IC50 (P388; Mus musculus, P388) of the same molecule?
Its IC50 is 0.213 µM.

What about the IC50 (SK-MEL-28; Homo sapiens, SK-MEL-28) of the same molecule?
Its IC50 is 0.213 µM.

For `COc1cc([C@@H]2c3cc4c(cc3[C@@H](O[C@@H]3O[C@@H]5CO[C@@H](C)O[C@H]5[C@H](O)[C@H]3O)[C@H]3COC(=O)[C@H]23)OCO4)cc(OC)c1O` [ETOPOSIDE], which IC50 (HT-29; Homo sapiens, HT-29) is on record?
The IC50 was 1.7 µM.

And the IC50 (P388; Mus musculus, P388)?
The IC50 was 0.17 µM.

And the IC50 (SK-MEL-28; Homo sapiens, SK-MEL-28)?
Its IC50 is 0.85 µM.

What does the source list for `C=CC(=O)O[C@H]1c2cc3c(cc2[C@@H](c2cc(OC)c(OC)c(OC)c2)[C@H]2C(=O)OC[C@@H]21)OCO3`?
IC50 (A549; Homo sapiens, A549): 0.213 µM; IC50 (HT-29; Homo sapiens, HT-29): 0.213 µM; IC50 (P388; Mus musculus, P388): 0.213 µM; IC50 (SK-MEL-28; Homo sapiens, SK-MEL-28): 0.213 µM

For `COc1cc([C@@H]2c3cc4c(cc3[C@H](O)[C@H]3COC(=O)[C@H]23)OCO4)cc(OC)c1OC` [PODOFILOX], which IC50 (A549; Homo sapiens, A549) is on record?
The IC50 was 2.9 µM.

And the IC50 (HT-29; Homo sapiens, HT-29)?
The IC50 was 2.9 µM.

What about the IC50 (P388; Mus musculus, P388) of the same molecule?
The IC50 was 2.9 µM.

Which results are given for `COc1cc([C@@H]2c3cc4c(cc3[C@@H](OC(=O)CC3CC5CCC3C5)[C@H]3COC(=O)[C@H]23)OCO4)cc(OC)c1OC` (some centres undefined)?
IC50 (A549; Homo sapiens, A549): 0.454 µM; IC50 (HT-29; Homo sapiens, HT-29): 0.454 µM; IC50 (P388; Mus musculus, P388): 0.454 µM; IC50 (SK-MEL-28; Homo sapiens, SK-MEL-28): 0.454 µM

What does the source list for `COc1cc([C@@H]2c3cc4c(cc3[C@@H](OC(=O)Cc3ccccc3)[C@H]3COC(=O)[C@H]23)OCO4)cc(OC)c1OC`?
IC50 (A549; Homo sapiens, A549): 0.094 µM; IC50 (HT-29; Homo sapiens, HT-29): 0.094 µM; IC50 (P388; Mus musculus, P388): 0.047 µM; IC50 (SK-MEL-28; Homo sapiens, SK-MEL-28): 0.094 µM

What does the source list for `COc1cc([C@@H]2c3cc4c(cc3[C@@H](OC(=O)/C=C/c3ccccc3)[C@H]3COC(=O)[C@H]23)OCO4)cc(OC)c1OC`?
IC50 (A549; Homo sapiens, A549): 0.184 µM; IC50 (HT-29; Homo sapiens, HT-29): 0.184 µM; IC50 (P388; Mus musculus, P388): 0.184 µM; IC50 (SK-MEL-28; Homo sapiens, SK-MEL-28): 0.184 µM

With `COc1cc([C@@H]2c3cc4c(cc3[C@H](OC(=O)C3CC5C=CC3C5)[C@H]3COC(=O)[C@@H]23)OCO4)cc(OC)c1OC` (some centres undefined) as the molecule, how does the IC50 (A549; Homo sapiens, A549) read?
The IC50 was 0.019 µM.

What about the IC50 (HT-29; Homo sapiens, HT-29) of the same molecule?
The IC50 was 0.019 µM.

What about the IC50 (P388; Mus musculus, P388) of the same molecule?
The IC50 was 0.019 µM.

What about the IC50 (SK-MEL-28; Homo sapiens, SK-MEL-28) of the same molecule?
The IC50 was 0.019 µM.

How did the IC50 (A549; Homo sapiens, A549) turn out when `COc1cc([C@@H]2c3cc4c(cc3[C@H](OC(=O)c3ccccc3)[C@H]3COC(=O)[C@H]23)OCO4)cc(OC)c1OC` was run?
The IC50 was 1.93 µM.

And the IC50 (HT-29; Homo sapiens, HT-29)?
Its IC50 is 1.93 µM.

What about the IC50 (P388; Mus musculus, P388) of the same molecule?
The IC50 was 1.93 µM.

What about the IC50 (SK-MEL-28; Homo sapiens, SK-MEL-28) of the same molecule?
Its IC50 is 1.93 µM.
